From ChEMBL document CHEMBL1123594, “Antiradiation compounds. 20. 1-Methylquinolinium(and pyridinium)-2-dithioacetic acid derivatives” (J Med Chem, 1987)

Experiments:
Mus musculus [1] = assay: Percent survival was determined over a period of 30 days after intraperitoneal administration of a dose of 1.17 mg/kg in mice; type: functional; conditions: ip, 720 h
Procedure, shortened: (§1)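 Female C57 B16 mice (18-20 g), groups of 10, dosed ip in water or 10-20% aqueous ethanol (sometimes with Klucel or a Tween). Whole-body 1000-rad γ-irradiation 30 min after dosing. Survival was followed over 30 days, and animals alive beyond 30 days were counted as protected. Testing was done at Walter Reed Army Institute of Research.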

Mus musculus [2] = assay: Percent survival was determined over a period of 30 days after intraperitoneal administration of a dose of 4.69 mg/kg in mice; type: functional; conditions: ip, 720 h; procedure, shortened: as §1
[3] = Toxic dose was determined after (ip) administration of a dose of 4.69 mg/kg in mice at 1000-rad-gamma-radiation for 30 mins; type: toxicity, organism-based; parameters: dose 4.69 mg/kg; conditions: mouse, in vivo
Procedure, shortened: (§2)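 Drug-toxicity deaths were counted within the radioprotection groups: 10 female C57 B16 mice, dosed by the route stated, then given whole-body 1000-rad γ-irradiation 30 min later. Deaths attributed to compound toxicity occurred before day 5 and were scored separately from the 30-day survival count.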

Mus musculus [4] = assay: Percent survival was determined over a period of 30 days after intraperitoneal administration of a dose of 2.34 mg/kg in mice; type: functional; conditions: ip, 720 h; procedure, shortened: as §1
Mus musculus [5] = assay: Percent protective effect was determined in mice using 600 rads for 30 min after administration of 100 mg/kg; type: functional
Mus musculus [6] = assay: Percent survival was determined over a period of 30 days after intraperitoneal administration of a dose of 9.4 mg/kg in mice; type: functional; conditions: ip, 720 h; procedure, shortened: as §1
[7] = Toxic dose was determined after (ip) administration of a dose of 9.4 mg/kg in mice at 1000-rad-gamma-radiation for 30 mins; type: toxicity, organism-based; parameters: dose 9.4 mg/kg; conditions: mouse, in vivo; procedure, shortened: as §2
Mus musculus [8] = assay: Percent survival was determined over a period of 30 days after intraperitoneal administration of a dose of 4.7 mg/kg in mice; type: functional; conditions: ip, 720 h; procedure, shortened: as §1
Mus musculus [9] = assay: Percent survival was determined over a period of 30 days after intraperitoneal administration of a dose of 2.3 mg/kg in mice; type: functional; conditions: ip, 720 h; procedure, shortened: as §1
Mus musculus [10] = assay: Percent survival was determined over a period of 30 days after intraperitoneal administration of a dose of 1200 mg/kg in mice; type: functional; conditions: ip, 720 h; procedure, shortened: as §1
Mus musculus [11] = assay: Percent survival was determined over a period of 30 days after intraperitoneal administration of a dose of 600 mg/kg in mice; type: functional; conditions: ip, 720 h; procedure, shortened: as §1
Mus musculus [12] = assay: Percent survival was determined over a period of 30 days after intraperitoneal administration of a dose of 300 mg/kg in mice; type: functional; conditions: ip, 720 h; procedure, shortened: as §1
[13] = Toxic dose was determined after (ip) administration of a dose of 1200 mg/kg in mice at 1000-rad-gamma-radiation for 30 mins; type: toxicity, organism-based; parameters: dose 1200 mg/kg; conditions: mouse, in vivo; procedure, shortened: as §2
[14] = Toxic dose was determined in 10-20% ethanol by ip administration in mice. The radiation protective properties were evaluated for groups of 10 mice exposed to 849-rad-gamma-radiation 30 min after dosing.; type: toxicity, organism-based; conditions: mouse, in vivo
[15] = Toxic dose was determined after (ip) administration of a dose of 18.8 mg/kg in mice at 1000-rad-gamma-radiation for 30 mins; type: toxicity, organism-based; parameters: dose 18.8 mg/kg; conditions: mouse, in vivo; procedure, shortened: as §2
Mus musculus [16] = assay: Percent survival was determined over a period of 30 days after intraperitoneal administration of a dose of 18.8 mg/kg in mice; type: functional; conditions: ip, 720 h; procedure, shortened: as §1
Mus musculus [17] = assay: Percent survival was determined over a period of 30 days after intraperitoneal administration of a dose of 2.4 mg/kg in mice; type: functional; conditions: ip, 720 h; procedure, shortened: as §1
Mus musculus [18] = species: Mus musculus; assay: Percent protective effect was determined in mice using 825 rads for 30 min; type: functional
Mus musculus [19] = assay: Percent survival was determined over a period of 30 days after intraperitoneal administration of a dose of 150 mg/kg in mice; type: functional; conditions: ip, 720 h; procedure, shortened: as §1
Mus musculus [20] = assay: Percent survival was determined over a period of 30 days after intraperitoneal administration of a dose of 75 mg/kg in mice; type: functional; conditions: Mus musculus, ip, 720 h; procedure, shortened: as §1
Mus musculus [21] = assay: Percent survival was determined over a period of 30 days after intraperitoneal administration of a dose of 37.5 mg/kg in mice; type: functional; conditions: ip, 720 h; procedure, shortened: as §1
[22] = Toxic dose was determined after (ip) administration of a dose of 150 mg/kg in mice at 1000-rad-gamma-radiation for 30 mins; type: toxicity, organism-based; parameters: dose 150 mg/kg; conditions: mouse, in vivo; procedure, shortened: as §2
Mus musculus [23] = assay: Percent survival was determined over a period of 30 days after intraperitoneal administration of a dose of 1.2 mg/kg in mice; type: functional; conditions: ip, 720 h; procedure, shortened: as §1
[24] = Toxic dose was determined after (ip) administration of a dose of 4.7 mg/kg in mice at 1000-rad-gamma-radiation for 30 mins; type: toxicity, organism-based; parameters: dose 4.7 mg/kg; conditions: mouse, in vivo; procedure, shortened: as §2
Mus musculus [25] = assay: Percent protective effect was determined in mice using 825 rads for 30 min after administration of 120 mg/kg; type: functional

SMILES: CS/C(=C\c1ccc2ccccc2[n+]1C)N1CCCCC1.[I-]
- survival at 1.17 mg/kg (Mus musculus [1]): 30%
- survival at 4.69 mg/kg (Mus musculus [2]): 10%
- LD50 at 0.5 h [3]: 5 mg/kg
- survival at 2.34 mg/kg (Mus musculus [4]): 70%

SMILES: CCOC(=O)C(C#N)=C([S-])[S-].[K+].[K+]
- Protective effect (Mus musculus [5]): 50%

SMILES: COc1ccc2c(ccc(C=C(SC)SC)[n+]2C)c1.[I-]
- survival at 9.4 mg/kg (Mus musculus [6]): 0%
- LD50 at 0.5 h [7]: 30 mg/kg
- survival at 4.7 mg/kg (Mus musculus [8]): 0%
- survival at 2.3 mg/kg (Mus musculus [9]): 0%

SMILES: C[n+]1c(CC(=S)[S-])cccc1CC(=S)[S-].[I-].[Na+].[Na+]
- survival at 1200 mg/kg (Mus musculus [10]): 0%
- survival at 600 mg/kg (Mus musculus [11]): 0%
- survival at 300 mg/kg (Mus musculus [12]): 0%
- LD50 at 0.5 h [13]: > 600 mg/kg
- LD50 at 0.5 h [14]: > 600 mg/kg

SMILES: CS/C(=C\c1cccc[n+]1C)N1CCN(C)CC1.[I-]
- LD50 at 0.5 h [15]: 60 mg/kg
- survival at 9.4 mg/kg (Mus musculus [6]): 0%
- survival at 4.7 mg/kg (Mus musculus [8]): 0%
- survival at 18.8 mg/kg (Mus musculus [16]): 10%

SMILES: CS/C(=C\c1cccc[n+]1C)N1CCOCC1.[I-]
- LD50 at 0.5 h [15]: 50 mg/kg
- survival at 9.4 mg/kg (Mus musculus [6]): 0%
- survival at 4.7 mg/kg (Mus musculus [8]): 0%
- survival at 18.8 mg/kg (Mus musculus [16]): 0%

SMILES: CS/C(=C\c1cccc[n+]1C)N1CCCCC1.[I-]
- survival at 9.4 mg/kg (Mus musculus [6]): 80%
- LD50 at 0.5 h [7]: 25 mg/kg
- survival at 4.7 mg/kg (Mus musculus [8]): 20%
- survival at 2.4 mg/kg (Mus musculus [17]): 30%

SMILES: O=[N+]([O-])c1ccc(CSC(=S)C[n+]2ccccc2)cc1.[Cl-]
- Protective effect (Mus musculus [18]): 33%

SMILES: CSC(=Cc1cccc(C)[n+]1C)SC.[I-]
- LD50 at 0.5 h [15]: 50 mg/kg
- survival at 9.4 mg/kg (Mus musculus [6]): 0%
- survival at 4.7 mg/kg (Mus musculus [8]): 0%
- survival at 18.8 mg/kg (Mus musculus [16]): 40%

SMILES: COC(CN/C(=C/c1ccc2ccccc2[n+]1C)SC)OC.[I-]
- LD50 at 0.5 h [15]: 30 mg/kg
- survival at 9.4 mg/kg (Mus musculus [6]): 0%
- survival at 4.7 mg/kg (Mus musculus [8]): 0%
- survival at 18.8 mg/kg (Mus musculus [16]): 30%

SMILES: CSC(=Cc1cccc[n+]1C)SC.[I-]
- LD50 at 0.5 h [15]: 30 mg/kg
- survival at 9.4 mg/kg (Mus musculus [6]): 0%
- survival at 4.7 mg/kg (Mus musculus [8]): 0%
- survival at 18.8 mg/kg (Mus musculus [16]): 50%

SMILES: Cc1ccc2c(ccc(CC(=S)[S-])[n+]2C)c1
- survival at 150 mg/kg (Mus musculus [19]): 10%
- survival at 75 mg/kg (Mus musculus [20]): 20%
- survival at 37.5 mg/kg (Mus musculus [21]): 10%
- LD50 at 0.5 h [22]: 225 mg/kg

SMILES: CCCCCCSC(=Cc1cccc[n+]1C)SCCCCCC.[I-]
- survival at 1.2 mg/kg (Mus musculus [23]): 0%
- survival at 4.7 mg/kg (Mus musculus [8]): 0%
- LD50 at 0.5 h [24]: 5 mg/kg
- survival at 2.3 mg/kg (Mus musculus [9]): 0%

SMILES: N#CC(C(=O)c1ccccc1)=C([S-])[S-].[K+].[K+]
- Protective effect (Mus musculus [25]): 17%
